From ChEMBL document CHEMBL1811909, “Synthesis and antiproliferative activity of novel 2-aryl-4-benzoyl-imidazole derivatives targeting tubulin polymerization” (Bioorg Med Chem, 2011) come the findings set out here.

Data set [1] concerns Liver microsomes. Put plainly: Metabolic stability of the compound in human liver microsomes at 0.5 uM up to 90 mins by LC-MS analysis. Type of data set: ADME, Microsome.
Data set [2] deals with Liver microsomes. Briefly: Metabolic stability of the compound in human liver microsomes at […] up to 90 mins by LC-MS analysis. It counts as ADME, Microsome. A digest of the protocol: (§1)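 Aliquots were drawn at 5, 10, 20, 30, 60 and 90 min and quenched in acetonitrile containing internal standard. After centrifugation, supernatants were measured by LC-MS/MS to follow parent loss and derive half-life.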
In general terms: Liver microsomes are a subcellular fraction often used to study metabolism.

For data set [3], the system named is Liver. Briefly: Half life in mouse liver microsomes at 0.5 uM by LC-MS analysis. Type of data set: ADME, Microsome. A digest of the protocol:
(§2)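 Compound at 0.5 µM incubated with 1 mg/mL liver microsomal protein at 37 °C with shaking. […] Samples taken at 5, 10, 20, 30, 60 and 90 min and quenched with acetonitrile containing internal standard. After centrifugation, the supernatant was analysed by LC-MS/MS.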

Data set [4] has as its system Liver microsomes. Briefly: Half life in rat liver microsomes at 0.5 uM by LC-MS analysis. Type of data set: ADME, Microsome. In outline: as §2
The subject of data set [5] is Liver. Briefly: Metabolic stability of the compound in dog liver microsomes at 0.5 uM up to 90 mins by LC-MS analysis. Type of data set: ADME, Canis lupus familiaris, Microsome. In outline: as §2
The species entered for data set [6] is Bos taurus. Put plainly: Inhibition of bovine brain tubulin polymerization after 15 mins by spectrophotometric analysis. A digest of the protocol: (§3)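 Bovine brain tubulin (>97% pure, 0.4 mg per assay) mixed with compound at 5, 10 or 20 µM, with 5% DMSO as vehicle control. Buffer: 80 mM PIPES, 2.0 mM MgCl2, 0.5 mM EGTA, 1 mM GTP, pH 6.9. Polymerization followed at 37 °C as absorbance at 340 nm, read every minute for 15 min.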

Data set [7] deals with A-375. Put plainly: Antiproliferative activity against human A375 cells after 48 hrs by sulforhodamine B assay. The conditions noted are these: A-375, 48 h. It counts as functional, cell-based.
Data set [8] in a line: Antiproliferative activity against human WM164 cells after 48 hrs by sulforhodamine B assay. Type of data set: functional, cell-based. The conditions noted are these: WM164, 48 h. (In SRB staining, fixed cells bind dye roughly in proportion to their protein.)
Data set [9] has as its system LNCaP. Briefly: Antiproliferative activity against human LNCAP cells after 96 hrs by sulforhodamine B assay. Type of data set: functional, cell-based.
For data set [10], the system named is PC-3. Briefly: Antiproliferative activity against human PC3 cells after 96 hrs by sulforhodamine B assay. Type of data set: functional, cell-based. The conditions noted are these: PC-3, 96 h.
Data set [11] deals with DU-145. Briefly: Antiproliferative activity against human DU145 cells after 96 hrs by sulforhodamine B assay. The note with it: DU-145, 96 h. Type of data set: functional, cell-based.
Data set [12] has as its system PPC-1. Put plainly: Antiproliferative activity against human PPC1 cells after 96 hrs by sulforhodamine B assay. Type of data set: functional, cell-based. The note with it: PPC-1, 96 h.
In data set [13] the test system is MDA-MB-435. Put plainly: Antiproliferative activity against human MDA-MB-435 cells by sulforhodamine B assay. It counts as functional, cell-based.
The subject of data set [14] is MDA-MB-435. Briefly: Antiproliferative activity against human MDA-MB-435 cells expressing LCC6MDR1 by sulforhodamine B assay. It counts as functional, cell-based.
The subject of data set [15] is PC-3. Put plainly: Antiproliferative activity against human PC3 cells by sulforhodamine B assay. Type of data set: functional, cell-based. A digest of the protocol: (§4)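 Prostate cancer cells grown in RPMI 1640 with 10% FBS at 37 °C, 5% CO2. Cells (1000–5000/well, by growth rate) were exposed to a range of concentrations for 96 h, in three to five replicates. Growth was read by SRB: TCA fixation, 0.4% SRB stain, absorbance at 540 nm.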

Data set [16] has as its system PC-3. Put plainly: Antiproliferative activity against human paclitaxel-resistant PC3 cells by sulforhodamine B assay. Type of data set: functional, cell-based. A digest of the protocol:
as §4

The subject of data set [17] is DU-145. Put plainly: Antiproliferative activity against human DU145 cells by sulforhodamine B assay. It counts as functional, cell-based.
The test system of data set [18] is DU-145. Briefly: Antiproliferative activity against human paclitaxel-resistant DU145 cells by sulforhodamine B assay. It counts as functional, cell-based. A digest of the protocol:
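Prostate cancer cells grown in RPMI 1640 with 10% FBS at 37 °C, 5% CO2. Seeded at 1000–5000 cells/well depending on growth rate and exposed to a concentration series for 96 h, in three to five replicates. Cells fixed with 10% TCA and stained with 0.4% SRB, absorbance read at 540 nm.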

For data set [19], the system named is MDA-MB-435. Put plainly: Resistance index, ratio of IC50 for human MDA-MB-435 cells expressing LCC6MDR1 to IC50 for human MDA-MB-435 cells. Type of data set: functional.
Data set [20] has as its system PC-3. Put plainly: Resistance index, ratio of IC50 for human paclitaxel-resistant PC3 cells to IC50 for human PC3 cells. It counts as functional. In outline: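 Ratio of SRB-assay IC50 values, paclitaxel-resistant PC-3-TxR over parental PC-3. Both lines grown in RPMI 1640 with 10% FBS and treated for 96 h, in three to five replicates. IC50 taken from absorbance at 540 nm by nonlinear regression.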

Data set [21] has as its system DU-145. Put plainly: Resistance index, ratio of IC50 for human paclitaxel-resistant DU145 cells to IC50 for human DU145 cells. Type of data set: functional. In outline:
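Ratio of SRB-assay IC50 values, paclitaxel-resistant DU145-TxR over parental DU145. Both lines grown in RPMI 1640 with 10% FBS and exposed to the compound for 96 h, in three to five replicates. Absorbance read at 540 nm after TCA fixation and SRB staining.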

Data set [22] is filed under the species Bos taurus. Briefly: Inhibition of bovine brain tubulin polymerization at 10 to 20 uM after 15 mins by spectrophotometric analysis. A digest of the protocol: as §3
The subject of data set [23] is Liver. Briefly: Half life in mouse liver microsomes at […] by LC-MS analysis. It counts as ADME, Microsome. In outline:
as §1

Data set [24] relates to Liver microsomes. Briefly: Half life in rat liver microsomes at […] by LC-MS analysis. It counts as ADME, Microsome. In outline: as §1
In data set [25] the test system is Liver. Briefly: Metabolic stability of the compound in dog liver microsomes at […] up to 90 mins by LC-MS analysis. Type of data set: ADME, Canis lupus familiaris, Microsome. A digest of the protocol:
as §1

The structures appear in SMILES notation. Active and inactive are the calls of the source. The rule behind the calls is not given here.

Usually IC50 stands for the point on the concentration scale where inhibition reaches its midpoint. High values mean weaker potency, low ones greater potency.

Turning to `COc1cc(C(=O)c2c[nH]c(-c3ccc(C)cc3)n2)cc(OC)c1OC`, the Stability entry in [1], in [2] and in data set [5] was “Stable” throughout. Moreover, the values for the t1/2 in data set [3] and in data set [4] were 12 min and 20 min, respectively. Besides, the inhibition entry in data set [6] is “Dose-dependent effect”.

`COc1cc(C(=O)c2c[nH]c(-c3ccc(Br)cc3)n2)cc(OC)c1OC`: the IC50 is 30 nM in data set [7]; 40 nM in [8]; 30 nM in [9]; 40 nM in [10]; 50 nM in data set [11]; 30 nM in [12]. Also, the IC50 in [13] came to 86 nM; in data set [14] it was 79 nM; in data set [15], 18 nM; in data set [16], 16 nM; in [17] it was 49 nM; in data set [18], 54 nM. The “Ratio IC50” value in data set [19] was found to be 0.9; in data set [20] it was 0.9; in [21] it was 1.1. In addition, the inhibition result in [6] is “Dose-dependent effect”. Also, the inhibition entry in data set [22] is “Active”.

On to `COc1cc(C(=O)c2cn(C)c(-c3ccc(C)cc3)n2)cc(OC)c1OC`, for which the IC50 in data set [7] was found to be 30 nM; in data set [8], 40 nM; in data set [9], 30 nM; in data set [10], 40 nM; in [11], 30 nM; in data set [12], 30 nM. Further, the half-inhibitory concentration (IC50) was 83 nM in data set [13]; 67 nM in data set [14]; 21 nM in data set [15]; 19 nM in data set [16]; 52 nM in data set [18]. Further, the “Ratio IC50” value in [19] is recorded as 0.8; in data set [20] it was 0.9; in [21], 1. Besides, the Stability entry in data set [1], in [2] and in data set [25] was “Stable” in each case. For the same molecule, the t1/2 came to 5 min in data set [23] and 10 min in data set [24]. In addition, the inhibition result in data set [6] is “Dose-dependent effect”.
